# Reference: ChEMBL document CHEMBL3856193, “Combretastatin A-4 analogues with benzoxazolone scaffold: Synthesis, structure and biological activity” (Eur J Med Chem, 2016)
# Active and inactive are the calls of the source. No cut-off for these calls is given here.
# Tests used:
# [1] = Growth inhibition of human EAhy926 cells measured after 72 hrs by MTT assay; assay type: functional, cell-based; details: EA.hy 926, 72 h
# Method in brief: (§1)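 Cells seeded at 1 x 10^4/100 µL, treated 24 h later with drug diluted from 2 mmol/L DMSO stock (0.01% DMSO final), 72 h incubation. MTT added for 3 h at 37°C, formazan dissolved in 0.1 N HCl/isopropanol, OD read at 550/630 nm. Eight replicates per concentration, mean ± SD. IC50 from curve fitting. Cells kept at 37°C in humidified CO2.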
# [2] = Growth inhibition of human HepG2 cells measured after 72 hrs by MTT assay; assay type: functional, cell-based; details: HepG2, 72 h; method in brief: as §1
# [3] = Growth inhibition of human K562 cells measured after 72 hrs by MTT assay; assay type: functional, cell-based; details: K562, 72 h; method in brief: as §1
# EA.hy 926 [4] = experiment: Antiangiogenic activity against human EAhy926 assessed as inhibition of capillary tube formation at 0.28 uM after 72 hrs by matrigel assay; assay type: functional
# Method in brief: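 EA.hy 926 cells (4 x 10^4) plated onto Matrigel pre-set 30 min at 37°C in complete DMEM; after 24 h medium replaced by EBM2 alone (control) or EBM2 with 0.28 µM or 0.11 µM drug. Capillary tube formation followed by inverted microscopy up to 72 h.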
# [5] = Cytostatic activity against human MCF10A cells assessed as cell survival up to 25 uM measured after 72 hrs by MTT assay relative to control; assay type: ADME, cell-based, MCF-10A; details: read-out: Survival
# [6] = Antiproliferative activity against mouse Colon 26 cells measured after 72 hrs by MTT assay; assay type: functional, cell-based; details: Colon 26, 72 h
# Method in brief: (§2)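 Cells seeded at 1 × 10^4 per well and left 24 h, then exposed to graded compound concentrations (stock 2 mmol/L in DMSO, final DMSO 0.01% in medium) for 72 h at 37 °C in humidified CO2. MTT (5 mg/mL) added for 3 h; formazan dissolved in 0.1 N HCl/isopropanol and read at 550/630 nm. Eight replicate wells per concentration; IC50 from curve fitting.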
# Colon 26 = experiment: Potency index, ratio of combretastatin A-4 IC50 to compound IC50 for mouse Colon 26 cells; assay type: functional
# Sus scrofa [7] = species on record: Sus scrofa; experiment: Inhibition of porcine brain tubulin polymerization at 50 uM measured every 1 min for 40 mins in presence of GTP
# EA.hy 926 [8] = experiment: Induction of apoptosis in human EAhy926 cells assessed as necrotic cells at 0.19 to 0.28 uM measured after 48 hrs by Annexin V-FITC/propidium iodide staining-based flow cytometric analysis relative to control; assay type: functional
# HepG2 [9] = experiment: Induction of apoptosis in human HepG2 cells assessed as increase in apoptotic cells at growth inhibitory IC50 measured after 48 hrs by Annexin V-FITC/propidium iodide staining-based flow cytometric analysis relative to control; assay type: functional, cell-based
# [10] = Cell cycle arrest in human HepG2 cells assessed as accumulation of hypoploid sub-G1 cells at growth inhibitory IC50 measured after 72 hrs by propidium iodide-staining based FACS analysis; assay type: functional
# [11] = Cell cycle arrest in human HepG2 cells assessed as accumulation in G2/M phase at growth inhibitory IC50 measured after 8 hrs by propidium iodide-staining based FACS analysis (reference value: 28%); assay type: functional; parameters: scale not given: the % may be the effect or the level left
# [12] = Cell cycle arrest in human HepG2 cells assessed as decrease in S phase at growth inhibitory IC50 measured after 24 hrs by propidium iodide-staining based FACS analysis; assay type: functional
# [13] = Antiproliferative activity against human MCF7 cells measured after 72 hrs by MTT assay; assay type: functional, cell-based; details: MCF7, 72 h; method in brief: as §1
# A549 = experiment: Potency index, ratio of combretastatin A-4 IC50 to compound IC50 for human A549 cells; assay type: functional
# HepG2 [14] = experiment: Cytostatic activity against human HepG2 cells up to 25 uM measured after 72 hrs by MTT assay; assay type: functional, cell-based; method in brief: as §1
# HepG2 [15] = experiment: Inhibition of beta-tubulin polymerization in human HepG2 cells assessed as DNA fragmentation at 185 to 190 nM measured after 24 hrs by DAPI staining based immunofluorescence analysis; assay type: cell-based
# Method in brief: (§3)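 HepG2 cells grown on coverslips were treated 24 h with 185 nM drug, with 0.01% DMSO vehicle as control. Cells fixed in 3.7% buffered paraformaldehyde and immunostained for β-tubulin (AlexaFluor-488 secondary, 40 min). F-actin labelled with phalloidin, DNA with DAPI mounting medium. Imaged by fluorescence microscopy.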
# [16] = Antiproliferative activity against human HaCaT cells measured after 72 hrs by MTT assay; assay type: functional, cell-based; method in brief: as §2
# HepG2 [17] = experiment: Inhibition of beta-tubulin polymerization in human HepG2 cells assessed as multi-polar spindle formation at 185 to 190 nM measured after 24 hrs by DAPI staining based immunofluorescence analysis; assay type: cell-based; method in brief: as §3
# [18] = Cytotoxicity against human NHEK measured after 72 hrs by MTT assay; assay type: toxicity; method in brief: as §1
# HepG2 [19] = experiment: Induction of micronuclei formation in human HepG2 cells at 185 to 190 nM measured after 24 hrs by DAPI staining based immunofluorescence analysis; assay type: functional, cell-based; method in brief: as §3
# HepG2 [20] = experiment: Inhibition of beta-tubulin polymerization in human HepG2 cells assessed as induction of mitotic ploidity at 185 to 190 nM measured after 24 hrs by DAPI staining based immunofluorescence analysis; assay type: cell-based; method in brief: as §3
# EA.hy 926 [21] = experiment: Cytostatic activity against human EAhy926 cells up to 25 uM measured after 72 hrs by MTT assay; assay type: functional, cell-based; method in brief: as §1
# HepG2 [22] = experiment: Inhibition of beta-tubulin polymerization in human HepG2 cells assessed as mitotic slippage at 185 to 190 nM measured after 24 hrs by DAPI staining based immunofluorescence analysis; assay type: cell-based; method in brief: as §3
# [23] = Cell cycle arrest in human HepG2 cells assessed as decrease in accumulation of G2/M phase at growth inhibitory IC50 measured after 72 hrs by propidium iodide-staining based FACS analysis; assay type: functional
# EA.hy 926 [24] = experiment: Induction of apoptosis in human EAhy926 cells assessed as increase in apoptotic cells at growth inhibitory IC50 measured after 48 hrs by Annexin V-FITC/propidium iodide staining-based flow cytometric analysis relative to control; assay type: functional, cell-based
# Sus scrofa [25] = species on record: Sus scrofa; experiment: Induction of porcine brain tubulin polymerization assessed as time required to reach maxium effect at 10 uM measured every 1 min for 40 mins in presence of GTP
# Sus scrofa [26] = species on record: Sus scrofa; experiment: Inhibition of porcine brain tubulin polymerization at 10 uM measured every 1 min for 40 mins in presence of GTP
# [27] = Cell cycle arrest in human HepG2 cells assessed as increase in G2/M phase accumulation at growth inhibitory IC50 after 8 hrs by propidium iodide-staining based FACS analysis relative to combretastatin A-4; assay type: functional; parameters: scale not given: the % may be the effect or the level left
# [28] = Cell cycle arrest in human HepG2 cells assessed as accumulation of cells with 4N DNA content at growth inhibitory IC50 measured after 24 hrs by propidium iodide-staining based FACS analysis relative to control; assay type: functional; parameters: scale not given: the % may be the effect or the level left
# [29] = Cell cycle arrest in human HepG2 cells assessed as decrease in G0/G1 phase at growth inhibitory IC50 measured after 24 hrs by propidium iodide-staining based FACS analysis; assay type: functional
# [30] = Antiproliferative activity against CA-4-resistant human MDA-MB-231 cells measured after 72 hrs by MTT assay; assay type: functional, cell-based; details: MDA-MB-231, 72 h; method in brief: as §1
# [31] = Antiproliferative activity against CA-4-resistant human HT-29 cells measured after 72 hrs by MTT assay; assay type: functional, cell-based; details: HT-29, 72 h; method in brief: as §2
# HT-29 = experiment: Potency index, ratio of IC50 for combretastatin A-4 to IC50 for test compound against human HT-29 cells; assay type: functional
# [32] = Antiproliferative activity against CA-4-resistant human A549 cells measured after 72 hrs by MTT assay; assay type: functional, cell-based; details: A549, 72 h; method in brief: as §2
# Sus scrofa [33] = species on record: Sus scrofa; experiment: Inhibition of porcine brain tubulin polymerization measured every 1 min for 40 mins in presence of GTP
# HepG2 [34] = experiment: Inhibition of beta-tubulin polymerization in human HepG2 cells assessed as formation of pseudo G1 phase multinucleated cells at 185 to 190 nM measured after 24 hrs by DAPI staining based immunofluorescence analysis; assay type: cell-based; method in brief: as §3
# K562 = experiment: Cytostatic activity against human K562 cells up to 25 uM measured after 72 hrs by MTT assay; assay type: functional, cell-based; method in brief: as §1
# [35] = Cell cycle arrest in human HepG2 cells assessed as >4N DNA content at growth inhibitory IC50 measured after 24 hrs by propidium iodide-staining based FACS analysis relative to control; assay type: functional; parameters: scale not given: the % may be the effect or the level left
# HepG2 [36] = experiment: Induction of apoptosis in human HepG2 cells assessed as necrotic cells at 0.19 to 0.28 uM measured after 48 hrs by Annexin V-FITC/propidium iodide staining-based flow cytometric analysis relative to control; assay type: functional
smiles,measurement,setting,value
COc1ccc(/C=C\c2cccc3c2oc(=O)n3C)cc1,IC50,[1],> 50 µM
same,IC50,[2],47.2 µM
same,IC50,[3],> 50 µM
COc1ccc(/C=C\c2cccc3oc(=O)n(C)c23)cc1OC,IC50,[1],> 50 µM
same,IC50,[2],> 50 µM
same,IC50,[3],2.07 µM
COc1ccc(/C=C\c2ccc3oc(=O)n(C)c3c2)cc1,IC50,[1],15.1 µM
same,IC50,[2],48.1 µM
same,IC50,[3],24.2 µM
COc1cc(/C=C\c2ccc3c(c2)oc(=O)n3C)cc(OC)c1OC,inhibition,EA.hy 926 [4],Active
same,viability at 72 h,[5],70%
same,IC50,[6],0.05 µM
same,Ratio IC50,Colon 26,9
same,inhibition,Sus scrofa [7],Active
same,Activity,EA.hy 926 [8],20%
same,Activity,HepG2 [9],Active
same,Activity,[10],Active
same,IC50,[1],0.28 µM
same,Activity,[11],39%
same,Activity,[12],Active
same,IC50,[13],0.07 µM
same,Ratio IC50,A549,50
same,Activity,HepG2 [14],Active
same,inhibition,HepG2 [15],Active
same,IC50,[16],0.06 µM
same,IC50,[2],0.19 µM
same,inhibition,HepG2 [17],Active
same,Activity,[18],Non-Toxic
same,Activity,HepG2 [19],Active
same,inhibition,HepG2 [20],Active
same,Activity,EA.hy 926 [21],Active
same,inhibition,HepG2 [22],Active
same,Activity,[23],Active
same,Activity,EA.hy 926 [24],Active
same,IC50,[3],0.73 µM
same,TIME,Sus scrofa [25],0.333 h
same,inhibition,Sus scrofa [26],40%
same,Activity,[27],6%
same,Activity,[28],80%
same,Activity,[29],Active
same,IC50,[30],0.168 µM
same,IC50,[31],0.25 µM
same,Ratio IC50,HT-29,>10
same,IC50,[32],0.06 µM
same,inhibition,Sus scrofa [33],Dose-dependent effect
same,inhibition,HepG2 [34],Active
same,Activity,K562,Active
same,Activity,[35],9%
same,Activity,HepG2 [36],20%
COc1ccc(/C=C\c2cccc3oc(=O)n(C)c23)cc1,IC50,[1],39.9 µM
same,IC50,[2],16.1 µM
same,IC50,[3],0.96 µM
COc1ccc(/C=C\c2ccc3c(c2)oc(=O)n3C)cc1,IC50,[1],> 50 µM
same,IC50,[2],> 50 µM
same,IC50,[3],> 50 µM
COc1cc(/C=C\c2cccc3oc(=O)n(C)c23)cc(OC)c1,IC50,[1],29.4 µM
same,IC50,[2],18 µM
same,IC50,[3],11.3 µM
COc1ccc(/C=C\c2ccc3oc(=O)n(C)c3c2)cc1OC,IC50,[1],> 50 µM
same,IC50,[2],42.1 µM
same,IC50,[3],> 50 µM
